Results gathered from unrelated publications.
Lines come from different studies, so protocols differ.
DPP3: Dipeptidyl peptidase 3 (DPP3, Homo sapiens, UniProt Q9NY33)
PTK2: Focal adhesion kinase 1 (PTK2, Homo sapiens, UniProt Q05397)
MAOA: Amine oxidase [flavin-containing] A (MAOA, Homo sapiens, UniProt P21397)
CTSS: Cathepsin S (CTSS, Homo sapiens, UniProt P25774)

| SMILES | target | test | setting | inhibition |
| --- | --- | --- | --- | --- |
| CCOC(=O)c1ccc(OC(=O)CCCCCNC(=N)N)cc1 | DPP3 | enzyme activity, inhibitor | 10 µM | 4% |
| CCN(CC)CCCC[C@H](NC(=O)[C@H](CC(C)C)NC(=O)[C@H](C)NC(=O)[C@H](Cc1ccccc1)NC(=O)c1ccc(C(C)(C)C)cc1)C(=O)N[C@@H](CO)C(=O)OC | Vasoactive intestinal polypeptide receptor 1 (VIPR1, Homo sapiens, UniProt P32241) | ligand displacement, radioligand | 10 µM | -9% |
| O=C(Nc1cccnn1)N1CCN([C@@H]2CCOc3cc(C(F)(F)F)ccc32)CC1 | Kappa-type opioid receptor (Oprk1, Rattus norvegicus, UniProt P34975) | cell-free assay | 20 µM | 21% |
| Cc1ncc(C)n2nc(/C=C/c3nc(N4CCCC4)cc(N4CCOCC4)n3)nc12 | Angiotensin-converting enzyme 2 (ACE2, Homo sapiens, UniProt Q9BYF1) | enzyme activity, inhibitor | 10 µM | 11% |
| C#Cc1n[nH]c2c(-c3cn([C@@H](C)c4ccccn4)c(=O)[nH]c3=O)cc(F)cc12 | PTK2 | enzyme activity, inhibitor | 0.1 µM | 4.5% |
| Cn1cc(-c2cccc(N3CCc4c(sc5c4CC(C)(C)C5)C3=O)c2CO)cc(Nc2ccncn2)c1=O | Cyclin-dependent kinase 5, with p25 (CDK5, Homo sapiens, UniProt Q00535) | enzyme activity, inhibitor | 1 µM | 2% |
| O=C(Nc1ccc([N+](=O)[O-])cc1[N+](=O)[O-])c1ccc2c(c1)OCO2 | MAOA | enzyme activity, inhibitor | 1 µM, 20 min | 44% |
| CC(C)C[C@H](NC(=O)[C@H]1O[C@@H]1C(=O)O)C(=O)NCCCCN=C(N)N | CTSS | enzyme activity, inhibitor | 50 nM | 81% |
| c1ccc(C(NCCNC(c2ccccc2)c2ccccc2)c2ccccc2)cc1 | MAOA | cell-free assay, inhibitor | 10 µM | 11% |
| N=C(N)c1ccc2cc(OC(=O)c3ccc(N=C(N)N)cc3)ccc2c1 | DPP3 | enzyme activity, inhibitor | 10 µM | 3% |
| CN(CCN1CCC(OC(=O)Nc2ccccc2-c2ccccc2)CC1)C(=O)c1ccc(CN2CCC(C(N)=O)CC2)cc1 | MAOA | enzyme activity, inhibitor | 1 µM | -2% |
| C#Cc1n[nH]c2c(-c3cn([C@@H](C)c4ccccc4)c(=O)[nH]c3=O)cc(F)cc12 | PTK2 | enzyme activity, inhibitor | 0.1 µM | 3.8% |
| O=c1ccoc2ccc(OCCCCN3CCCCC3)cc12 | MAOA | enzyme activity, inhibitor, fluorescence | 10 µM | 16% |
| CN(C)C(=O)COC(=O)Cc1ccc(OC(=O)c2ccc(NC(=N)N)cc2)cc1 | CTSS | enzyme activity, inhibitor | 10 µM | 3% |
| CN1CCN(CCCCOc2ccc3occc(=O)c3c2)CC1 | MAOA | enzyme activity, inhibitor, fluorescence | 10 µM | 5% |
| COCc1c(-c2cc3cc(C)cc(OC)c3s2)c2c(N)ncnn2c1CN1CCNC(=O)C1 | Thromboxane-A synthase (TBXAS1, Homo sapiens, UniProt P24557) | enzyme activity, inhibitor | 10 µM | 86% |
